ChEMBL document CHEMBL1123290, “Synthesis, antimalarial activity, and quantitative structure-activity relationships of tebuquine and a series of related 5-[(7-chloro-4-quinolinyl)amino]-3-[(alkylamino)methyl] [1,1'-biphenyl]-2-ols and N omega-oxides” (1986)

How the values were obtained:
Type in all cases: functional
[1] = tested on: Plasmodium berghei; assay: Antimalarial activity as 60-day survivors in Plasmodium berghei infected mice (Mus musculus) after single 160mg/kg subcutaneous dose 72 hr post infection
Outline: (§1)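 Mice were infected with a normal drug-sensitive Plasmodium berghei strain. At 72 h postinfection each received one subcutaneous dose of compound dissolved or suspended in peanut oil, in five-mouse groups per dose. The read-out was the number of mice alive at 60 days postinfection, which were scored as cured.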

[2] = tested on: Plasmodium berghei; assay: Change in mean survival time for control (average 6.2 days) versus treated mice (Mus musculus) 72 hrs after 20 mg/kg subcutaneous dose
[3] = tested on: Mus musculus; assay: Antimalarial activity, administered as a single subcutaneous dose of 640 mg/kg, 72 hrs post infection measured as number of mice (Mus musculus) surviving at 60 days post infection; outline: as §1
[4] = tested on: Plasmodium berghei; assay: Antimalarial activity as 60-day survivors in infected mice (Mus musculus) after single 320mg/kg subcutaneous dose 72 hr post infection; outline: as §1
[5] = tested on: Mus musculus; assay: Antimalarial activity, administered as a single subcutaneous dose of 80 mg/kg, 72 hrs post infection measured as number of mice (Mus musculus) surviving at 60 days post infection; outline: as §1
[6] = tested on: Plasmodium berghei; assay: Difference in mean survival time in mice (Mus musculus) (control = 6.2 days) after single 40mg/kg subcutaneous dose 72hr post infection
[7] = tested on: Plasmodium berghei; assay: Change in mean survival time for control (average 6.2 days) versus treated mice (Mus musculus) 72 hrs after 10 mg/kg subcutaneous dose
[8] = tested on: Plasmodium berghei; assay: Antimalarial activity in primary screen
[9] = tested on: Plasmodium berghei; assay: Change in mean survival time for control (average 6.2 days) versus treated mice (Mus musculus) 72 hrs after 5 mg/kg subcutaneous dose
[10] = tested on: Plasmodium berghei; assay: Change in mean survival time for control (average of 6.2 days) versus treated mice (Mus musculus) 72 hrs after 80 mg/kg subcutaneous dose
[11] = tested on: Plasmodium berghei; assay: Change in mean survival time for control (average 6.2 days) versus treated mice (Mus musculus) 72 hrs after 160 mg/kg subcutaneous dose
[12] = tested on: Plasmodium berghei; assay: Change in mean survival time for control (average 6.2 days) versus treated mice (Mus musculus) 72 hrs after […] subcutaneous dose
[13] = tested on: Mus musculus; assay: Antimalarial activity, administered as a single subcutaneous dose of 40 mg/kg, 72 hrs post infection measured as number of mice (Mus musculus) surviving at 60 days post infection; outline: as §1
[14] = tested on: Plasmodium berghei; assay: Change in mean survival time for control (average 6.2 days) versus treated mice (Mus musculus) 72 hrs after […] subcutaneous dose
[15] = tested on: Plasmodium berghei; assay: Change in mean survival time for control (average 6.2 days) versus treated mice (Mus musculus) 72 hrs after 640 mg/kg subcutaneous dose
[16] = tested on: Plasmodium berghei; assay: Change in mean survival time for control (average 6.2 days) versus treated mice (Mus musculus) 72 hrs after 320 mg/kg subcutaneous dose

| SMILES | No. of mice cured [1] | Delta MST [2] [days] | No. of mice cured [3] | No. of mice cured [4] | No. of mice cured [5] | Delta MST [6] [days] | Delta MST [7] [days] | ED30 [8] [mg/kg] | Delta MST [9] [days] | Delta MST [10] [days] | Delta MST [11] [days] | Delta MST [12] [days] | No. of mice cured [13] | Delta MST [14] [days] | Delta MST [15] | Delta MST [16] [days] |
| --- | --- | --- | --- | --- | --- | --- | --- | --- | --- | --- | --- | --- | --- | --- | --- | --- |
| CCN(CC)Cc1cc(Nc2ccnc3cc(Cl)ccc23)ccc1O.Cl | 5 | 8.3 | 5 | 5 | 2 | 11.9 | 5.7 | – | – | – | – | – | – | – | – | – |
| CCN(CC)Cc1cc(Nc2ccnc3cc(Cl)ccc23)cc(-c2ccccc2F)c1O | 2 | 16.4 | 5 | 5 | – | 18.4 | 12.8 | 26.8 | 4.4 | 26.2 | 33.1 | 0 | 1 | 0.4 | – | – |
| CCN(CC)Cc1cc(Nc2ccnc3cc(Cl)ccc23)cc(-c2ccc(Cl)c(Cl)c2)c1O | 4 | 15.7 | 3 | 5 | 4 | 23.7 | 0.9 | 22.7 | 0.1 | 33.4 | 21.4 | -0.1 | 3 | -0.3 | 10.9 days | – |
| CCN(CC)Cc1cc(Nc2ccnc3cc(Cl)ccc23)cc(-c2ccc(F)cc2)c1O | – | – | – | – | – | 13.4 | – | 8.8 | – | – | 12.8 | – | 2 | – | 14.8 days | – |
| CCN(CC)Cc1cc(Nc2ccnc3cc(Cl)ccc23)cc(-c2ccccc2OC)c1O | 2 | 6.2 | 5 | 2 | 2 | 9.4 | 2.6 | 74 | 0.4 | 14.9 | 18.9 | -0.2 | – | 0.2 | – | 37.9 |
| CCN(CC)Cc1cc(Nc2ccnc3cc(Cl)ccc23)cc(-c2ccncc2)c1O | 1 | 5.5 | 2 | 1 | 1 | 9.3 | 2.1 | 89 | 1.9 | 11.5 | 21.7 | -0.1 | – | 0.5 | 25 days | 21.2 |
| CCN(CC)Cc1cc(Nc2ccnc3cc(Cl)ccc23)cc(-c2ccccc2C(F)(F)F)c1O | 5 | 12.5 | 4 | 4 | 1 | 18.5 | 3.1 | 34.7 | 1.1 | 25.5 | – | 0.3 | 1 | -0.3 | 20.7 days | 30.7 |
| CCCCN(CCCC)Cc1cc(Nc2ccnc3cc(Cl)ccc23)cc(-c2ccc(Cl)cc2)c1O | – | 4.6 | 3 | – | – | 8.2 | 2 | – | 0.2 | 12.6 | 17 | 0.4 | – | 0.2 | 34.4 days | 24 |
| CCN(CC)Cc1cc(Nc2ccnc3cc(Cl)ccc23)cc(-c2ccc(O)cc2)c1O | – | -0.2 | 1 | 2 | – | 0.8 | – | 320 | – | 4.8 | 6.8 | – | – | – | 4.1 days | 3.8 |
| CCN(CC)Cc1cc(Nc2ccnc3cc(Cl)ccc23)cc(-c2cccc3ccccc23)c1O | – | 0.3 | 2 | 1 | – | 2.3 | 0.7 | 4200 | -0.3 | 5.8 | 6.6 | 0.1 | – | -0.1 | 8.1 days | 11.2 |
| Oc1c(CN2CCCC2)cc(Nc2ccnc3cc(Cl)ccc23)cc1-c1ccc(Cl)c(Cl)c1 | 4 | 8.3 | 3 | 3 | 1 | 18.5 | 0.1 | – | – | 30.2 | – | -0.1 | – | -0.1 | 33.9 days | 25.9 |
| CCN(CC)Cc1cc(Nc2ccnc3cc(Cl)ccc23)cc(-c2cc(OC)ccc2OC)c1O | – | 0 | – | – | – | 3.8 | – | 9680 | – | 3.6 | 4 | – | – | – | 8.6 days | 8.8 |
| CCN(CC)Cc1cc(Nc2ccnc3cc(Cl)ccc23)cc(-c2ccc(SC)cc2)c1O | – | 6.7 | 4 | 2 | – | 9.1 | 1.3 | 151 | 0.5 | 10 | 19.2 | 0.5 | – | 0.1 | 13.6 days | 25.3 |
| CC(C)(C)NCc1cc(C(C)(C)C)cc(-c2ccc(Cl)cc2)c1O | 5 | 5.1 | 5 | 5 | – | 12.9 | – | – | – | 15.7 | – | – | – | – | – | – |
| CCN(CC)Cc1cc(Nc2ccnc3cc(Cl)ccc23)cc(-c2ccc(C)cc2)c1O | – | 3.3 | – | – | – | 4.5 | 1.6 | 1530 | 0.4 | 6.5 | 9.7 | 0.4 | – | 0.4 | 20.5 days | 14.5 |
| CCN(CC)Cc1cc(Nc2ccnc3cc(Cl)ccc23)cc(-c2ccc(OC)cc2)c1O | 2 | 4.3 | 5 | 3 | 1 | 7.3 | 2.9 | 112 | 1.3 | 12.4 | 16.1 | 0.5 | – | 0.1 | – | 28.9 |
| CCN(CC)Cc1cc(Nc2ccnc3cc(Cl)ccc23)cc(-c2ccccn2)c1O | – | 2.6 | 3 | 3 | – | 3.8 | – | 160 | – | 7.8 | 11.2 | – | – | – | 25.3 days | 15.8 |
| Oc1c(CNC23CC4CC(CC(C4)C2)C3)cc(Nc2ccnc3cc(Cl)ccc23)cc1-c1ccc(Cl)cc1 | 4 | 7.5 | 2 | 5 | 4 | 18.5 | 0.1 | – | -0.3 | 23 | 39 | -0.5 | – | -0.3 | 19 days | – |
| CCN(CC)Cc1cc(Nc2cc[n+]([O-])c3cc(Cl)ccc23)ccc1O | 3 | – | 3 | 5 | – | – | – | – | – | – | – | – | – | – | – | – |
| CCN(CC)Cc1cc(Nc2ccnc3cc(Cl)ccc23)cc(-c2ccc(OC)c(OC)c2)c1O | – | 1.2 | 1 | – | – | 3.8 | – | 927 | – | 5.4 | 8.6 | – | – | – | 13.1 | 12 |
| CCN(CC)Cc1cc(Nc2ccnc3cc(Cl)ccc23)cc(CN(CC)CC)c1O [CYLCLOQUINE] | 4 | 15.1 | 5 | 5 | 2 | 19.1 | 11.5 | – | – | – | – | – | – | – | – | – |
